Shown are actives, neighbours in structure and some others; about 2.1% of the full set was active somewhere.
EWS-Fli block: EWS/Fli-driven NR0B1 reporter inhibitors, primary screen, A673 cells, NR0B1 luciferase, luminescence, MLPCN library; viability-normalised; inhibition, % at 12.6 µM; 350,000 compounds, 0.67% hits; AID 651661, 2012;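 active = mean inhibition of at least 50% after viability correction, with every replicate also passing that limit; inconclusive = mean reaches 50% but only one of two replicates passes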;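 note: firefly luciferase signal divided by Alamar Blue viability fluorescence both relative to DMSO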
Shn3 3UTR inh: reduction of Shn3 3'UTR firefly luciferase signal, primary screen, Schnurri-3 inhibitor project, cell-based, Clone20 osteoblasts, set 2 | Clone20 osteoblast Shn3 3'UTR firefly luciferase, 24 h | inhibition, % at 12.5 µM | 360,000 compounds, 0.52% hits | AID 588674, 2011;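 active = mean inhibition of at least 75% with every replicate also reaching 75%; inconclusive = mean inhibition at least 75% but some replicate below; inactive = mean inhibition below 75%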;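 note: 0% = median of neutral control wells and 100% = pilot-screen positive control compound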
aSyn 5UTR inh: MLPCN primary screen, SNCA 5' untranslated region; 300,000 compounds, 0.82% hits; inhibition, % (tested at 7.5 µM); AID 1813, 2009; alpha-synuclein 5'UTR reporter, inhibitor activity; in the data active = inhibition above about 60%; inconclusive = no clear call, values can overlap the other calls;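 note: H4 neuroglioblastoma cells stably carrying SNCA 5'UTR luciferase fusion; 0% = DMSO wells and 100% = positive control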
EBV LMP1 NFkB: EBV LMP1-driven NF-kappaB luciferase reporter inhibitors, primary screen, cell-based, luminescence, single point | AID 504558, 2011 | LMP1-induced NF-kappaB luciferase reporter cells | 350,000 compounds, 0.69% hits | inhibition, % at 12.5 µM; in the data active = inhibition above about 41%; inconclusive = no clear call, values can overlap the other calls;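 note: 0% = neutral control wells and 100% = reference inhibitor control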
FN deposition inh: inhibitors of fibronectin matrix deposition, primary screen, AH1F cells, Alexa488-fibronectin fluorescence, plate reader; inhibition, % at 12.6 µM; AH1F fibroblasts, overnight; 350,000 compounds, 0.086% hits;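 active = mean inhibition across replicates of 30% or more, regardless of how many single replicates reach that level; inconclusive = mean under 30% yet at least half of replicates reach 30%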;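 note: positive control wells lacked labelled fibronectin entirely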
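Schedule: 1 h cell adhesion before compound, then overnight fibronectin incubation; test system: AH1F fibroblast monolayer depositing Alexa488-labelled fibronectin into matrix; quantity: 10000 AH1F cells per well; probe or stimulus: fluorescent fibronectin at 24 nM final; signal: fluorescence, ex 485 nm, em 525 nm; evaluation: percent inhibition as loss of matrix-bound fibronectin fluorescence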
PAX8 inh HTS: inhibitors of PAX8-driven TPO luciferase reporter, primary screen, RMG-I cells, single concentration. 360,000 compounds, 1.2% hits. AID 652154, 2013. inhibition, % at 12.6 µM. SteadyGlo, 24 h;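 active = mean replicate inhibition at least 60% with every replicate also reaching 60%; inconclusive = only one of the two criteria is met; inactive = mean below 60% and not all replicates reaching 60%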;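 note: luciferase light reporting Pax8 driven TPO promoter activity; plate controls were median of neutral control wells for no effect and mitoxantrone controls for full effect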
DNA binding: DNA binders by acridine orange displacement, dose response, counter-screen for EWS/Fli inhibitor project, biochemical, fluorescence polarization, cherry-pick; 640 compounds, 2% hits; AC35, µM (series often up to 68 µM), without a hit: top-dose activity change, negative = DNA binding; salmon sperm DNA acridine orange fluorescence polarization; shares compounds with EWS-Fli block;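 active = fitted curve reaches a 35% signal fall AC35 below twice the sample's top valid tested dose, actives reach about 48 µM in these data; inactive = the rest, including activity in the rising direction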;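 note: lower polarization ratio signals compound binding to DNA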
* marks the source's active call; other numbers are inactive results.

How did O=C(Nc1ccc2c(c1)OCO2)N[C@@H]1CC[C@H](CCNC(=O)C2CCCCC2)O[C@H]1CO do in these assays?
EWS-Fli block: -1.1; PAX8 inh HTS: 2.3

How did O=C(NCC1CC1)[C@H]1[C@H](CO)[C@H]2Cn3c(ccc(C4=CCCCC4)c3=O)[C@H]2N1Cc1ccccc1F do in these assays?
EWS-Fli block: 12.5

Results for COc1ccc(NC(=O)N2CCCCN3[C@H](C2)[C@@H](c2ccc(C4=CCCC4)cc2)[C@@H]3CO)cc1 ?
EWS-Fli block: 17.4; PAX8 inh HTS: 27.0

Results for O=C(CNC(c1ccccc1)c1ccccc1)Nc1ccccc1-c1ccccc1 ?
EWS-Fli block: 54.3*; Shn3 3UTR inh: 77.9; aSyn 5UTR inh: 14.4; EBV LMP1 NFkB: -1.3; FN deposition inh: -0.4; PAX8 inh HTS: 7.8; DNA binding: -10.7%

What do the screens show for `CC(C)CC#Cc1ccc2c(c1)O[C@@H](CN(C)Cc1ccc(F)cc1)[C@H](C)CN([C@@H](C)CO)S2(=O)=O`?
EWS-Fli block: 30.5; PAX8 inh HTS: 28.4

Results for Cc1ccc(Cl)cc1NC(=O)Cn1cc(C(F)(F)F)cc(Cl)c1=O ?
EWS-Fli block: 76.3*; Shn3 3UTR inh: 14.7; aSyn 5UTR inh: -2.2; EBV LMP1 NFkB: 6.2; PAX8 inh HTS: 8.8; DNA binding: 4.2%

What do the screens show for `O=C(O)c1ccc(N/N=C/c2c[nH]c3ccccc23)cc1`?
EWS-Fli block: 68.8*; Shn3 3UTR inh: 31.0; aSyn 5UTR inh: 78.6*; EBV LMP1 NFkB: 35.9; FN deposition inh: -0.5; PAX8 inh HTS: 45.1; DNA binding: -3.6%

What do the screens show for `O=C(C[C@@H]1C[C@H]2c3cc(NS(=O)(=O)c4ccc(F)cc4)ccc3O[C@H]2[C@H](CO)O1)NCc1ccc(-c2ccccc2)cc1`?
EWS-Fli block: 56.0*; FN deposition inh: 5.7; PAX8 inh HTS: 88.0*; DNA binding: -0.1%

How did C[C@@H]1CN([C@H](C)CO)C(=O)c2cc(C#Cc3ccccc3)cnc2O[C@@H]1CN(C)C(=O)CN(C)C do in these assays?
EWS-Fli block: 8.1; FN deposition inh: 4.2

What do the screens show for `O=C(Nc1ccc(C(=O)O)cc1)Nc1ccc([N+](=O)[O-])cc1`?
EWS-Fli block: 15.6; Shn3 3UTR inh: -5.9; aSyn 5UTR inh: -7.9; EBV LMP1 NFkB: -3.0; FN deposition inh: 2.1; PAX8 inh HTS: 7.0

How did COc1ccc([Si](C)(C)[C@H]2[C@H](CCO)O[C@@]3(C(=O)N(c4ccccc4)c4ccccc43)[C@@H]2C)cc1 do in these assays?
EWS-Fli block: 57.9*; PAX8 inh HTS: 102.7*; DNA binding: 1.9%

Results for COc1ccc(C[C@H]2CCn3cc(nn3)COC[C@H](C(C)C)NC2=O)cc1 ?
EWS-Fli block: -0.5; FN deposition inh: 10.4; PAX8 inh HTS: -2.1

How did Nc1ccc(Oc2ccccc2-c2ccccc2)cc1 do in these assays?
EWS-Fli block: 63.4*; aSyn 5UTR inh: 104.4*; EBV LMP1 NFkB: 29.4; FN deposition inh: 0.3; PAX8 inh HTS: 22.7; DNA binding: -3.6%

What do the screens show for `C[C@@H]1CN([C@H](C)CO)S(=O)(=O)c2ccc(C#CC3CC3)cc2O[C@@H]1CN(C)Cc1ccccc1F`?
EWS-Fli block: 61.5*; FN deposition inh: -3.5; DNA binding: -9.5%

Results for Cc1noc(C)c1S(=O)(=O)Nc1ccc2c(c1)C(=O)N([C@@H](C)CO)C[C@H](C)[C@H](CN(C)S(=O)(=O)c1ccc(Cl)cc1)O2 ?
EWS-Fli block: 5.4

Results for N#C[C@H]1[C@H](c2ccc(C#Cc3ccccc3F)cc2)[C@@H](CO)N1C(=O)C1CCOCC1 ?
EWS-Fli block: 67.3*; FN deposition inh: -5.4; PAX8 inh HTS: 74.7*; DNA binding: -9.2%

How did COc1ccc2cc(CN(CC3CCCO3)S(=O)(=O)c3ccc(C(C)=O)cc3)c(=O)[nH]c2c1 (stereo unspecified) do in these assays?
Shn3 3UTR inh: -14.2; aSyn 5UTR inh: -77.9; EBV LMP1 NFkB: 5.3; FN deposition inh: 1.5

Results for Cc1cc(C(=O)Nc2cccc3c2O[C@@H](CN(C)S(=O)(=O)c2cccs2)[C@H](C)CN([C@@H](C)CO)C3=O)n(C)n1 ?
EWS-Fli block: 11.1; FN deposition inh: -5.9

Results for CCCNC(=O)[C@H]1[C@H](CO)[C@H]2Cn3c(cccc3=O)[C@H]2N1CCC(F)(F)F ?
EWS-Fli block: -0.2; PAX8 inh HTS: -11.0

How did CC(C)CC#Cc1ccc([C@@H]2[C@@H](CO)N3CCCCN(S(=O)(=O)c4ccc(F)cc4)C[C@H]23)cc1 do in these assays?
EWS-Fli block: 81.9*; PAX8 inh HTS: 91.4*; DNA binding: -10.6%

Results for COc1ccccc1S(=O)(=O)N[C@@H]1CC[C@H](CC(=O)NCc2cccc(F)c2)O[C@@H]1CO ?
EWS-Fli block: 0.3; FN deposition inh: -7.4; PAX8 inh HTS: 3.9

What do the screens show for `O=C(O)c1cccc(N/N=C/c2cccs2)c1`?
EWS-Fli block: 85.0*; Shn3 3UTR inh: 66.3; aSyn 5UTR inh: 95.8*; EBV LMP1 NFkB: 56.7*; FN deposition inh: 0.9; PAX8 inh HTS: 99.6*; DNA binding: -1.0%

Results for C[C@@H]1CN([C@H](C)CO)C(=O)c2cccc(NC(=O)c3ccc(-c4nccs4)cc3)c2O[C@H]1CN(C)S(=O)(=O)c1ccc(F)cc1 ?
EWS-Fli block: -8.1

What do the screens show for `Cc1cccc(/C=N/Nc2ccc3ccccc3n2)c1`?
EWS-Fli block: 74.1*; Shn3 3UTR inh: 49.4; aSyn 5UTR inh: -6.9; EBV LMP1 NFkB: 74.1*; PAX8 inh HTS: 53.5; DNA binding: -0.7%

How did CC(C)NC(=O)N(C)C[C@H]1Oc2ccc(NC(=O)c3ccncc3)cc2CC(=O)N([C@@H](C)CO)C[C@@H]1C do in these assays?
EWS-Fli block: 0.6; FN deposition inh: -13.3; PAX8 inh HTS: 0.9

High-throughput results deposited in PubChem BioAssay by Broad Institute.
